Source: PubChem (The Scripps Research Institute Molecular Screening Center)
In the library only some 1.9% were active in any assay of this set; here they are far more common.
UHRF1 binding: blocks human UHRF1 binding to methylated DNA; Q96T88; UHRF1 binding to methylated oligo, TR-FRET; inhibition, % at 4.4 µM; hit rate 0.75% among 370,000; in the data active means inhibition above about 21%;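 further: UHRF1 SRA domain binding a hemimethylated CpG hairpin DNA probe; 0% = median of test compound wells and 100% = reference inhibitor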
DDE Tn7 FP inh: DD(E)-Tn7 binding inhibition, primary FP screen. hit rate 0.13% among 370,000. FP displacement of FITC-Tn7 peptide from fibrin DD(E); 0% = median of compound wells per plate. P02675. AID 720508. inhibition, % at 8.3 µM;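 active means inhibition above the mean of compounds falling within the control limits plus 3 SD of them, cut at about 14% in these data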;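 further: 0% = plate median of compound wells and 100% = 10 µM Aha-Tn7 peptide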
Target sequence (P02675 whole entry, looked up): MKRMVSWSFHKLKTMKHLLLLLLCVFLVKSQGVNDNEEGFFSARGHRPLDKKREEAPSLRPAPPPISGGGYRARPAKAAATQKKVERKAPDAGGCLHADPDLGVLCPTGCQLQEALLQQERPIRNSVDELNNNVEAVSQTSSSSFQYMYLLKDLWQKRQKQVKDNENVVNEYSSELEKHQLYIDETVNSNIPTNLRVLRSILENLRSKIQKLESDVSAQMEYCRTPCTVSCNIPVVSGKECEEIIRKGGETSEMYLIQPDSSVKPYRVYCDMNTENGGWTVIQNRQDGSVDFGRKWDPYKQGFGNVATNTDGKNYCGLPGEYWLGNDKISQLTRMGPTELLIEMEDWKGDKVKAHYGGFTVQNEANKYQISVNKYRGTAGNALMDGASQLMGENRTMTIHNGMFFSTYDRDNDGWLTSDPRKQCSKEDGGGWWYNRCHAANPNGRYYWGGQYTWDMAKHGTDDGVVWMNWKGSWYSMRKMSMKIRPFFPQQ
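Measure: % inhibition scaled between sample-field median and high-control FP; Test system: human fibrin DD(E); Quantity: 2 µM final DD(E) protein; Doses: one dose, 8.3 µM nominal; Schedule: compound with protein 10 min, then 3 h after probe, room temperature; Detection: fluorescence polarization; Medium: Tris buffer with calcium and detergent, pH 7.8.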
MBD2 DNA inh: inhibitors of human MBD2 binding to methylated oligonucleotide; TR-FRET; AID 686964; hit rate 0.31% among 370,000; inhibition, % at 4.4 µM; Q9UBB5; in the data active means inhibition above about 13%
TDP2 inh: blocks human TDP2 phosphodiesterase activity; O95551; recombinant TDP2, T5PNP hydrolysis, p-nitrophenol absorbance 415 nm; inhibition, % at 12.8 µM; hit rate 0.34% among 370,000; AID 720702;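 active means inhibition above the mean of all tested compounds plus 3 SD, set per campaign, cut at about 25% in these data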;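 further: 0% = DMSO with enzyme and 100% = buffer with substrate but no TDP2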
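Test system: Human TDP2 enzyme | Reagent: 5 mM T5PNP | Compound dosing: 12.8 µM single point, 1% DMSO | Incubation: Enzyme reaction with compound for 2 h at 37 °C | Technique: p-Nitrophenol epi absorbance | Read-out: % inhibition relative to enzyme-containing and enzyme-free wells | Benchmarks: High control without enzyme, low control DMSO plus TDP2 | Replicates: Singlicate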
DDE Tn6 FP inh: DD(E)-Tn6 binding inhibition, primary FP screen; Fibrin DD(E) TRITC-Tn6 fluorescence polarization displacement; inhibition, % at 8.3 µM; P02675; hit rate 0.21% among 370,000;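 active means inhibition above a per-campaign cutoff: mean of compounds within control limits plus 3 SD, cut at about 15% in these data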;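 further: 0% = median of all compound wells on the plate and 100% = blocking peptide control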
LEDGF integ inh: blocks HIV-1 LEDGF/p75-dependent DNA integration. inhibition, % at 3.7 µM. TR-FRET IN-LEDGF/p75 DNA integration, Eu/Cy5. AID 743269. hit rate 0.64% among 370,000;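 active means inhibition above the screen-wide mean plus 3 SD, cut at about 13% in these data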;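 further: signal is the Cy5 over europium emission ratio at 671 and 618 nm; 0% = plate median of compound wells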
IN multimer up: counter-screen for LEDGF/p75 integration inhibitors: HIV-1 integrase multimerization activators | TR-FRET HIV-1 integrase multimerization, biochemical | activation, % at 7.7 µM | hit rate 17% among 2,000 | shares compounds with LEDGF integ inh; in the data active means activation above about 8.9%
TRFRET interf: optically interferes with TR-FRET readout in LEDGF counter-screen | shares compounds with LEDGF integ inh | TR-FRET optical interference counterscreen, HIV-1 IN multimerization | inhibition, % at 7.7 µM | 2,000 tested, under 10 active | AID 1053135;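 active means inhibition above the mean over all tested compounds plus 3 SD, which no compound reached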;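 further: 0% = integrase with antibodies and DMSO and 100% = antibodies without integrase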
LEDGF integ conf: LEDGF/p75-dependent HIV-1 integration inhibition, confirmation | inhibition, % at 3.7 µM | AID 1053136 | shares compounds with LEDGF integ inh | TR-FRET LEDGF/p75-dependent HIV-1 integration, biochemical | hit rate 36% among 2,000; in the data active means inhibition above about 14%
* = called active by the depositor; · = no result shown.

SMILES	UHRF1 binding	DDE Tn7 FP inh	MBD2 DNA inh	TDP2 inh	DDE Tn6 FP inh	LEDGF integ inh	IN multimer up	TRFRET interf	LEDGF integ conf
O=C(CNc1cccc2ccccc12)N/N=C/C=C/c1ccco1	-4.6	1.3	0.3	4.7	8.4	-0.6	·	·	·
COc1ccc(NC(=O)Nc2ccccc2OC)cc1	-11.7	-1.2	-2.7	2.1	3.2	-1.7	·	·	·
COc1cccc(-c2cnc3c(NC=O)cc(-c4ccoc4)cn23)c1	-2.2	3.2	-0.5	4.2	5.8	13.5*	1.4	-7.1	5.0
O=C1OC(/C=C/c2ccc(Cl)cc2)=NC/1=C/c1ccco1	5.9	-8.1	-1.2	5.7	-5.0	17.3*	0.5	-2.6	1.9
O=C(O)/C(=C/c1ccco1)NC(=O)c1ccccc1	7.4	2.5	-2.9	4.0	-0.9	26.7*	-1.7	8.4	6.7
O=C(O)c1cc(-c2ccco2)[nH]n1	12.4	-7.3	3.4	-1.4	0.6	14.5*	2.0	-10.1	3.7
COc1ccc(/C=N/N2C(C)CCCC2C)cc1O (centres undefined)	2.2	-3.3	-0.8	-12.1	2.1	1.8	·	·	·
COc1cc(NC(=O)c2cnn3c(C)cc(C)nc23)cc(OC)c1OC	7.1	-0.9	2.5	-4.9	-0.6	5.6	·	·	·
Cc1cc(N2CCN(C(=O)OC(C)(C)C)C[C@@H]2C)ccc1N1CCN(Cc2ccccc2)[C@@H](C)C1	-0.1	0.5	-5.3	-7.0	-0.8	-3.3	·	·	·
COc1cccc(CNC(=O)[C@H]2CCCN2C(=O)[C@H]2CCCN2C(=O)OC(C)(C)C)c1	3.8	0.2	-0.8	3.5	-4.6	1.6	·	·	·
C=CCN(CC=C)C(=S)NC(=O)c1ccc(C)c(Br)c1	-0.4	10.2	-1.3	15.8	2.2	25.0*	-0.3	1.3	33.4*
C=CCN1C(=O)c2n[nH]c(C)c2C1c1ccc(C)cc1 (centres undefined)	-0.3	-4.6	0.8	-3.0	6.3	-1.1	·	·	·
CC(C=CC(O)=C1C(=O)CNC1=O)=C[C@@H](C)C1OC2(C)OC(C(=O)C3O[C@@]32C)C1C (some centres undefined)	-7.2	-2.6	-7.1	-1.5	4.7	21.7*	4.5	-23.0	11.5
CCC(=O)Nc1cccc(NC(=O)c2ccccc2Cl)c1	0.8	0.3	-1.4	6.1	8.1	56.2*	0.8	-4.0	1.1
CCC(C)(C)NC(=O)C(c1cccc(OC)c1OC)N(CCC(C)C)C(=O)CCC(=O)Nc1cc(C)on1 (centres undefined)	1.9	-2.1	-2.3	-0.8	2.4	-6.0	·	·	·
COc1ccc(C(=O)N2CCC(C(=O)c3ccc(F)cc3)CC2)cc1	0.9	-3.4	3.1	-12.1	2.1	80.1*	-0.1	0.8	-4.3
S=C(NCc1ccccc1)NCc1cccc(CNC(=S)NCc2ccccc2)c1	-5.9	-8.5	1.5	-6.7	0.7	43.9*	1.5	-7.3	-11.3
Cc1nn(Cc2ccc(Cl)cc2Cl)c(C)c1NC(=O)c1ccc(COc2cc(Cl)ccc2Cl)o1	0.6	-4.2	-1.8	-12.2	2.9	23.8*	0.0	-0.2	-7.0
Cc1cc(C)cc(N(CC(=O)NC2CCC(C)CC2)S(=O)(=O)c2ccc([N+](=O)[O-])cc2)c1 (centres undefined)	-2.8	0.1	-4.0	4.7	-0.3	1.9	·	·	·
O=C(N/N=C/c1ccco1)C1CC1(c1ccccc1)c1ccccc1 (centres undefined)	-1.0	3.7	-1.8	-13.7	4.8	-3.5	·	·	·
O=C(O)c1cc(-c2ccc(/C=C3\NC(=O)N(c4ccccc4)C3=O)o2)ccc1Cl	15.9	4.2	5.2	2.9	-7.1	4.9	·	·	·
Cc1ccc(-n2ccnc(SCC(=O)NCCc3ccccc3)c2=O)cc1F	-3.6	-0.4	-5.9	-10.3	0.5	17.1*	2.7	-9.8	-9.2
CC(=O)Nc1ccc(S(=O)(=O)Nc2nc3ccccc3nc2Nc2ccc(C(=O)O)c(O)c2)cc1	26.0*	-4.5	2.3	4.4	-7.2	26.1*	23.2*	-117.0	28.8*
Cc1cc(Br)cn2c(Cc3cccc(Cl)c3)c(-c3cccc(Cl)c3)nc12	15.8	3.4	8.9	3.4	-0.5	0.4	·	·	·
Cc1ccc(S(=O)(=O)N2c3ccccc3C[C@H]2CC=C(c2ccccc2)c2ccccc2)cc1	0.2	-6.4	0.8	-7.0	-0.9	6.0	·	·	·
SMILES	UHRF1 binding	DDE Tn7 FP inh	MBD2 DNA inh	TDP2 inh	DDE Tn6 FP inh	LEDGF integ inh	IN multimer up	TRFRET interf	LEDGF integ conf
COCCN1C(=O)[C@H]2C[C@@]13O[C@H](c1ccc(C(F)(F)F)cc1)N=C3C[C@H](c1ccccc1)[C@H]2C	0.3	-0.8	-2.1	-8.5	-5.6	-1.0	·	·	·
Cn1c(SCC(=O)NC(=O)NCc2ccco2)nnc1-c1ccccc1	22.2*	0.2	4.7	-15.8	-6.7	21.5*	7.7	-38.7	7.6
O=S1(=O)c2ccc(N3CC[C@H](O)C3)cc2OCCCN1C1CC1	8.7	-2.8	8.4	-1.7	-8.3	4.7	·	·	·
COc1ccc(-n2c(N)c(C(=O)NCC3CCCO3)c3nc4ccccc4nc32)c(OC)c1 (centres undefined)	11.4	6.4	3.8	73.5*	-4.2	19.2*	0.3	-1.7	-0.7
Cn1nnc(NC(=S)NC(=O)/C=C/c2ccco2)n1	13.8	2.9	6.9	2.1	-1.9	13.6*	6.3	-22.3	10.9
C/C(=N\NC(=O)c1ccccc1O)c1ccc(Br)s1	-7.9	-0.6	-5.7	-2.9	3.7	4.0	·	·	·
COc1cccc(CNC(=O)C2C3C=CC4(CN(Cc5ccccc5)C(=O)C24)O3)c1OC (centres undefined)	4.4	-7.4	5.7	0.0	-2.4	-4.0	·	·	·
CNC(C)C(=O)NC(C(=O)N1CCCC1C(=O)Nc1cccc2ncccc12)C(C)C (centres undefined)	-0.6	-4.2	-3.0	1.1	9.6	3.0	·	·	·
C=CCNc1ccc2c(c1)OC[C@H](CC(C)C)NS2(=O)=O	19.4	0.9	6.1	1.2	-1.1	5.1	·	·	·
Cc1cc(C)n(-c2nc3ccccc3nc2NCCc2ccccc2)n1	1.8	6.0	-0.5	0.3	-6.1	20.9*	0.0	0.1	1.6
Cc1ccc(S(=O)(=O)N2CCN(C(=O)COC(=O)c3cccnc3Cl)CC2)c(C)c1	-2.2	3.9	-7.0	8.1	1.6	66.3*	-1.9	6.7	1.4
